SMILES strings stand for the structures. In brackets after ≈: the same amount, converted by molar mass. Activity calls are given as the source filed them. The rule behind the calls is not given here.

By MIC is commonly meant the lowest concentration that inhibits growth of the organism.

The subject of assay [1] is Escherichia coli. Briefly: Antibacterial activity against Escherichia coli ATCC 25922 at 200 ug/ml after 24 hrs. Type of assay: functional, organism-based. The essentials:
(§1)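 Organisms grown overnight at 37 °C in buffered glucose broth. A loopful (5 mm diameter) was added to buffered glucose broth containing the test compound and incubated at 37 °C for 24 h. Growth was scored against the untreated control as total inhibition, poor, medium or confluent growth.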

The subject of assay [2] is Escherichia coli. As to the kind of experiment: Antibacterial activity against Escherichia coli ATCC 25922 after 24 hrs. The class given is functional.
Assay [3] deals with Bacillus subtilis. Briefly: Antibacterial activity against Bacillus subtilis MTCC 121 at 1 ug/ml after 24 hrs. The class given is functional, organism-based. Put shortly: as §1
In assay [4] the test system is Bacillus subtilis. As to the kind of experiment: Antibacterial activity against Bacillus subtilis MTCC 121 after 24 hrs. The class given is functional.
Another assay relates to Aspergillus flavus. Briefly: Antifungal activity against Aspergillus flavus AIIMS isolate at 30 ug/ml by cup-plate agar diffusion method. Type of assay: functional. The conditions noted are these: for zone of inhibition at 30 µg/mL: read-out: DIZ. Put shortly: (§2)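 Cup-plate agar diffusion assay against the fungal strains, with amphotericin B as the reference standard.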

Assay [5] deals with Bacillus subtilis. As to the kind of experiment: Antibacterial activity against Bacillus subtilis MTCC 121 at 200 ug/ml after 24 hrs. The class given is functional, organism-based. The essentials: as §1
In assay [6] the test system is Escherichia coli. Briefly: Antibacterial activity against Escherichia coli ATCC 25922 at 500 ug/ml after 24 hrs. The class given is functional, organism-based. The essentials: as §1
In assay [7] the test system is Bacillus subtilis. Briefly: Antibacterial activity against Bacillus subtilis MTCC 121 at 500 ug/ml after 24 hrs. Type of assay: functional, organism-based. Put shortly:
as §1

The subject of assay [8] is Bacillus subtilis. As to the kind of experiment: Antibacterial activity against Bacillus subtilis MTCC 121 at 100 ug/ml after 24 hrs. Type of assay: functional, organism-based. Put shortly:
as §1

The subject of assay [9] is Escherichia coli. As to the kind of experiment: Antibacterial activity against Escherichia coli ATCC 25922 at 100 ug/ml after 24 hrs. The class given is functional, organism-based. The essentials:
as §1

The subject of a further assay is Candida albicans. As to the kind of experiment: Antifungal activity against Candida albicans MTCC 1637 at 30 ug/ml by cup-plate agar diffusion method. Type of assay: functional. The conditions noted are these: for zone of inhibition at 30 µg/mL: read-out: DIZ. The essentials: as §2
A general note: Agar diffusion results depend on both activity and mobility in agar.

Assay [10] has as its system Escherichia coli. Briefly: Antibacterial activity against Escherichia coli ATCC 25922 at 1 ug/ml after 24 hrs. Type of assay: functional, organism-based. The essentials:
as §1

The next assay concerns Aspergillus niger. As to the kind of experiment: Antifungal activity against Aspergillus niger AIIMS isolate at 30 ug/ml by cup-plate agar diffusion method. Type of assay: functional. The conditions noted are these: for zone of inhibition at 30 µg/mL: read-out: DIZ. Put shortly:
as §2

Assay [11] concerns Bacillus subtilis. Briefly: Antibacterial activity against Bacillus subtilis MTCC 121 at 10 ug/ml after 24 hrs. The class given is functional, organism-based. The essentials: as §1
Assay [12] has as its system Escherichia coli. Briefly: Antibacterial activity against Escherichia coli ATCC 25922 at 10 ug/ml after 24 hrs. The class given is functional, organism-based. Put shortly: as §1

As to `Cc1nc2ccccc2n1Cc1nnc(/N=C/c2ccccc2Cl)s1`, the inhibition entry with Escherichia coli [1], in the assay on Bacillus subtilis [5], with Escherichia coli [6], in the assay with Bacillus subtilis [7], in the assay on Bacillus subtilis [8] and with Escherichia coli [9] was “Active” in each case. Moreover, the MIC against Escherichia coli [2] (ATCC 25922, 24 h) was 100 µg/mL (≈ 272 µM); with Bacillus subtilis [4] (MTCC 121, 24 h), 100 µg/mL (≈ 272 µM). Further, the inhibition result with Bacillus subtilis [3] and in the assay with Escherichia coli [10] was “inactive” each time. Besides, the “diameter of the inhibition zone (DIZ)” value in the assay on Aspergillus flavus, in the assay with Candida albicans and in the assay on Aspergillus niger was “inactive” throughout.

As for `Cc1nc2ccccc2n1Cc1nnc(/N=C/c2ccc(Cl)cc2)s1`, the inhibition entry with Escherichia coli [1], in the assay on Bacillus subtilis [11], with Bacillus subtilis [3], in the assay on Bacillus subtilis [5], in the assay with Escherichia coli [6] and with Bacillus subtilis [8] was “inactive” in each case. Further, the inhibition entry with Escherichia coli [9], in the assay with Escherichia coli [10] and with Escherichia coli [12] was “inactive” in each case. For the same molecule, the MIC result in the assay with Escherichia coli [2] and in the assay with Bacillus subtilis [4] was “inactive” throughout. For the same molecule, the values for the zone of inhibition at 30 µg/mL with Aspergillus flavus, with Candida albicans and with Aspergillus niger were less than 10 mm, 10 mm and 10 mm, respectively. Also, the outcome with Bacillus subtilis [7] was inactive.

Regarding `COc1ccccc1C1C(Cl)C(=O)N1c1nnc(Cn2c(C)nc3ccccc32)s1` (stereo not given), the inhibition result in the assay on Escherichia coli [1], in the assay on Bacillus subtilis [11], with Bacillus subtilis [3], with Bacillus subtilis [5], in the assay on Escherichia coli [6] and in the assay with Bacillus subtilis [8] was “inactive” each time. The inhibition entry in the assay on Escherichia coli [9], with Escherichia coli [10] and in the assay on Escherichia coli [12] was “inactive” in each case. In addition, the MIC result with Escherichia coli [2] and in the assay on Bacillus subtilis [4] was “inactive” throughout. Besides, the zone of inhibition at 30 µg/mL in the assay with Aspergillus flavus, with Candida albicans and with Aspergillus niger was less than 10 mm each time. For the same molecule, the outcome in the assay on Bacillus subtilis [7] was inactive.

For `Cc1cccc(/C=N/c2nnc(Cn3c(C)nc4ccccc43)s2)c1`, the inhibition result in the assay with Escherichia coli [1], in the assay with Bacillus subtilis [11], in the assay on Bacillus subtilis [3], in the assay on Escherichia coli [6], with Bacillus subtilis [8] and in the assay on Escherichia coli [9] was “inactive” throughout. Also, the inhibition entry in the assay with Escherichia coli [10] and in the assay with Escherichia coli [12] was “inactive” in each case. In addition, in the assay on Escherichia coli [2], the MIC entry was “inactive”. For the same molecule, the outcome with Bacillus subtilis [4], in the assay on Bacillus subtilis [5] and with Bacillus subtilis [7] was inactive. Moreover, the “diameter of the inhibition zone (DIZ)” value with Aspergillus flavus, in the assay with Candida albicans and with Aspergillus niger was “inactive” each time.

Regarding `CC1(C)S[C@@H]2[C@H](NC(=O)[C@H](N)c3ccccc3)C(=O)N2[C@H]1C(=O)O` [AMPICILLIN], the inhibition entry with Escherichia coli [1], with Bacillus subtilis [11], with Bacillus subtilis [5], in the assay on Escherichia coli [6], in the assay on Bacillus subtilis [7] and in the assay with Bacillus subtilis [8] was “Active” each time. In addition, the inhibition result with Escherichia coli [9] and in the assay on Escherichia coli [12] was “Active” throughout. In addition, the MIC came out at 10 µg/mL (≈ 28.6 µM) in the assay on Escherichia coli [2] (ATCC 25922, 24 h) and 10 µg/mL (≈ 28.6 µM) in the assay with Bacillus subtilis [4] (MTCC 121, 24 h).

As for `Cc1ccccc1/C=N/c1nnc(Cn2c(C)nc3ccccc32)s1`, the inhibition result with Escherichia coli [1], in the assay with Bacillus subtilis [5], with Escherichia coli [6], with Bacillus subtilis [7] and in the assay with Escherichia coli [9] was “Active” throughout. Further, the inhibition result in the assay with Bacillus subtilis [11], in the assay with Bacillus subtilis [3] and in the assay on Escherichia coli [10] was “inactive” each time. In addition, the MIC in the assay on Escherichia coli [2] (ATCC 25922, 24 h) was 100 µg/mL (≈ 288 µM); in the assay with Bacillus subtilis [4] (MTCC 121, 24 h), 200 µg/mL (≈ 576 µM). In addition, the zone of inhibition at 30 µg/mL in the assay on Aspergillus flavus was less than 10 mm; in the assay on Candida albicans, 10 mm; in the assay on Aspergillus niger, 10 mm.

Regarding `Cc1ccccc1C1C(Cl)C(=O)N1c1nnc(Cn2c(C)nc3ccccc32)s1` (stereo not given), the inhibition result with Escherichia coli [1], with Bacillus subtilis [5], in the assay on Escherichia coli [6], with Bacillus subtilis [7], in the assay on Bacillus subtilis [8] and in the assay on Escherichia coli [9] was “Active” in each case. Further, the MIC worked out at 100 µg/mL (≈ 236 µM) in the assay with Escherichia coli [2] (ATCC 25922, 24 h) and 100 µg/mL (≈ 236 µM) with Bacillus subtilis [4] (MTCC 121, 24 h). Also, the inhibition entry in the assay on Bacillus subtilis [3] and with Escherichia coli [10] was “inactive” each time. For the same molecule, the zone of inhibition at 30 µg/mL is less than 10 mm in the assay with Aspergillus flavus, 10 mm in the assay on Candida albicans and 16 mm in the assay with Aspergillus niger.

For `Cc1cccc(C2C(Cl)C(=O)N2c2nnc(Cn3c(C)nc4ccccc43)s2)c1` (stereo not given), the inhibition result in the assay on Escherichia coli [1], with Bacillus subtilis [11], with Bacillus subtilis [3], with Bacillus subtilis [5], in the assay with Escherichia coli [6] and with Bacillus subtilis [8] was “inactive” throughout. Besides, the inhibition result in the assay on Escherichia coli [9], with Escherichia coli [10] and with Escherichia coli [12] was “inactive” each time. For the same molecule, the MIC result in the assay on Escherichia coli [2] and in the assay on Bacillus subtilis [4] was “inactive” each time. For the same molecule, the “diameter of the inhibition zone (DIZ)” value with Aspergillus flavus, in the assay on Candida albicans and in the assay with Aspergillus niger was “inactive” in each case. Moreover, in the assay on Bacillus subtilis [7], the result was inactive.

On to `Cc1nc2ccccc2n1Cc1nnc(N2C(=O)C(Cl)C2c2ccccc2Cl)s1` (stereo not given), for which the inhibition result in the assay with Escherichia coli [1], in the assay on Bacillus subtilis [5], in the assay on Escherichia coli [6], in the assay with Bacillus subtilis [7] and in the assay with Escherichia coli [9] was “Active” throughout. In addition, the inhibition result in the assay on Bacillus subtilis [11], in the assay with Bacillus subtilis [3] and in the assay on Escherichia coli [10] was “inactive” in each case. Moreover, the MIC against Escherichia coli [2] (ATCC 25922, 24 h) turned out to be 100 µg/mL (≈ 225 µM); against Bacillus subtilis [4] (MTCC 121, 24 h) it was 200 µg/mL (≈ 450 µM). The “diameter of the inhibition zone (DIZ)” value in the assay with Aspergillus flavus, with Candida albicans and in the assay with Aspergillus niger was “inactive” each time.

For `Cc1nc2ccccc2n1Cc1nnc(N2C(=O)C(Cl)C2c2ccc(Cl)cc2)s1` (stereo not given), the inhibition entry in the assay on Escherichia coli [1], in the assay with Bacillus subtilis [11], with Bacillus subtilis [3], in the assay on Bacillus subtilis [5], in the assay with Escherichia coli [6] and in the assay on Bacillus subtilis [8] was “inactive” each time. The inhibition entry with Escherichia coli [9], in the assay on Escherichia coli [10] and in the assay with Escherichia coli [12] was “inactive” each time. Moreover, the MIC entry with Escherichia coli [2] and in the assay with Bacillus subtilis [4] was “inactive” in each case. The “diameter of the inhibition zone (DIZ)” value with Aspergillus flavus, in the assay on Candida albicans and in the assay with Aspergillus niger was “inactive” in each case. In the assay on Bacillus subtilis [7], the result was inactive.

As to `Cc1nc2ccccc2n1Cc1nnc(/N=C/c2ccc(Br)cc2)s1`, the inhibition result in the assay with Bacillus subtilis [11], in the assay on Bacillus subtilis [3], in the assay with Escherichia coli [10] and in the assay with Escherichia coli [12] was “inactive” throughout. Moreover, the MIC with Escherichia coli [2] (ATCC 25922, 24 h) was found to be 500 µg/mL (≈ 1210 µM); in the assay on Bacillus subtilis [4] (MTCC 121, 24 h) it was 500 µg/mL (≈ 1210 µM). For the same molecule, the “diameter of the inhibition zone (DIZ)” value in the assay with Aspergillus flavus, in the assay with Candida albicans and in the assay on Aspergillus niger was “inactive” throughout. Further, the inhibition result in the assay with Escherichia coli [6] and with Bacillus subtilis [7] was “Active” each time.

As to `COc1ccccc1/C=N/c1nnc(Cn2c(C)nc3ccccc32)s1`, the inhibition entry with Escherichia coli [1], in the assay with Bacillus subtilis [11], in the assay with Bacillus subtilis [3], with Bacillus subtilis [5], with Escherichia coli [6] and with Bacillus subtilis [8] was “inactive” each time. For the same molecule, the inhibition result in the assay with Escherichia coli [9], in the assay with Escherichia coli [10] and in the assay with Escherichia coli [12] was “inactive” throughout. In addition, the MIC entry in the assay with Escherichia coli [2] and in the assay with Bacillus subtilis [4] was “inactive” throughout. In addition, the results for the zone of inhibition at 30 µg/mL with Aspergillus flavus, with Candida albicans and in the assay with Aspergillus niger were 16 mm, 10 mm and 16 mm, respectively. In addition, the outcome in the assay on Bacillus subtilis [7] was inactive.

`Cc1nc2ccccc2n1Cc1nnc(N2C(=O)C(Cl)C2c2ccccc2)s1` (stereo not given): the inhibition entry in the assay with Bacillus subtilis [11], in the assay with Bacillus subtilis [3], with Escherichia coli [10] and in the assay with Escherichia coli [12] was “inactive” in each case. In addition, the MIC against Escherichia coli [2] (ATCC 25922, 24 h) turned out to be 500 µg/mL (≈ 1220 µM); against Bacillus subtilis [4] (MTCC 121, 24 h), 200 µg/mL (≈ 488 µM). Also, the zone of inhibition at 30 µg/mL in the assay on Aspergillus flavus amounted to 16 mm; in the assay with Candida albicans, 16 mm; with Aspergillus niger, 10 mm. Besides, the inhibition result in the assay with Bacillus subtilis [5], with Escherichia coli [6] and in the assay on Bacillus subtilis [7] was “Active” throughout.

For the origin of these results see ChEMBL document CHEMBL1158335, “Synthesis and evaluation of some new benzimidazole derivatives as potential antimicrobial agents” (2009).
